The source made the active and inactive calls. No cut-off for these calls is given here.
Legend:
UKE1 = assay: Antitumor activity against human UKE1 cells xenografted in po dosed SCID mouse assessed as tumor growth inhibition administered bid for 14 days; type: functional, organism-based
Method in brief: (§1)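 UKE-1 cells mixed with matrigel implanted subcutaneously in female SCID mice. On day 15, mice randomized at a mean tumor volume of about 150 mm³. Oral gavage twice daily at 3 or 10 mg/kg, or vehicle, for 14 days. Tumor volume and body weight tracked through the dosing phase.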

Mus musculus [1] = assay: In vivo inhibition of Jak2 in mouse transfected with mouse BA/F3 cells expressing TEL-Jak2 assessed as inhibition of STAT5 phosphorylation at 3 to 10 mg/kg, po by Western blotting analysis; type: functional, organism-based; settings: BaF3, TDE = time-dependent effect
Method in brief: (§2)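 Mice bearing BaF3 TEL-JAK2 cells given a single oral dose of 3, 5 or 10 mg/kg and sacrificed at various times after dosing. Spleen lysates probed for phospho-STAT5 and total STAT5 by Western blot, and pSTAT5 inhibition assessed.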

Mus musculus [2] = assay: In vivo inhibition of Jak2 in mouse transfected with mouse BA/F3 cells expressing TEL-Jak2 assessed as inhibition of STAT5 phosphorylation at 3 mg/kg, po after 6 hrs by Western blotting analysis; type: functional; settings: BaF3, 6 h; method in brief: as §2
Mus musculus [3] = assay: In vivo inhibition of Jak2 in mouse transfected with mouse BA/F3 cells expressing TEL-Jak2 assessed as inhibition of STAT5 phosphorylation at 10 mg/kg, po after 6 hrs by Western blotting analysis; type: functional, organism-based; design: dose 10 mg/kg; settings: BaF3; method in brief: as §2
[4] = Cytotoxicity against human SET2 cells expressing Jak2 V617F mutant after 72 hrs by MTS assay; type: functional; settings: SET-2, 72 h
[5] = Cytotoxicity against mouse BA/F3 cells expressing TEL-Tyk2 after 72 hrs by MTS assay; type: functional; settings: BaF3, 72 h
Method in brief: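 BaF3 cells transfected with the kinase domain of Jak1, Jak3 or Tyk2 (TEL fusions). Growth inhibition measured as the counter-screen for cellular selectivity.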

LIM domain kinase 1 = LIM domain kinase 1 (Homo sapiens, UniProt P53667); assay: Inhibition of human LIMK1
Method in brief: (§3)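 Panel of 82 kinases. Radiometric filter-binding assay with ATP at or near Km. Compound tested at 0.01, 0.10 and 1.0 μM. Values expressed as minimum possible fold selectivity against Jak2.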

[6] = target: Fibroblast growth factor receptor 1 (Homo sapiens, UniProt P11362); assay: Inhibition of human FGFR1; method in brief: as §3
[7] = target: T1, Tyrosine-protein kinase JAK3 (Homo sapiens, UniProt P52333); assay: Inhibition of human JAK3; method in brief: as §3
T1 sequence (P52333 whole entry): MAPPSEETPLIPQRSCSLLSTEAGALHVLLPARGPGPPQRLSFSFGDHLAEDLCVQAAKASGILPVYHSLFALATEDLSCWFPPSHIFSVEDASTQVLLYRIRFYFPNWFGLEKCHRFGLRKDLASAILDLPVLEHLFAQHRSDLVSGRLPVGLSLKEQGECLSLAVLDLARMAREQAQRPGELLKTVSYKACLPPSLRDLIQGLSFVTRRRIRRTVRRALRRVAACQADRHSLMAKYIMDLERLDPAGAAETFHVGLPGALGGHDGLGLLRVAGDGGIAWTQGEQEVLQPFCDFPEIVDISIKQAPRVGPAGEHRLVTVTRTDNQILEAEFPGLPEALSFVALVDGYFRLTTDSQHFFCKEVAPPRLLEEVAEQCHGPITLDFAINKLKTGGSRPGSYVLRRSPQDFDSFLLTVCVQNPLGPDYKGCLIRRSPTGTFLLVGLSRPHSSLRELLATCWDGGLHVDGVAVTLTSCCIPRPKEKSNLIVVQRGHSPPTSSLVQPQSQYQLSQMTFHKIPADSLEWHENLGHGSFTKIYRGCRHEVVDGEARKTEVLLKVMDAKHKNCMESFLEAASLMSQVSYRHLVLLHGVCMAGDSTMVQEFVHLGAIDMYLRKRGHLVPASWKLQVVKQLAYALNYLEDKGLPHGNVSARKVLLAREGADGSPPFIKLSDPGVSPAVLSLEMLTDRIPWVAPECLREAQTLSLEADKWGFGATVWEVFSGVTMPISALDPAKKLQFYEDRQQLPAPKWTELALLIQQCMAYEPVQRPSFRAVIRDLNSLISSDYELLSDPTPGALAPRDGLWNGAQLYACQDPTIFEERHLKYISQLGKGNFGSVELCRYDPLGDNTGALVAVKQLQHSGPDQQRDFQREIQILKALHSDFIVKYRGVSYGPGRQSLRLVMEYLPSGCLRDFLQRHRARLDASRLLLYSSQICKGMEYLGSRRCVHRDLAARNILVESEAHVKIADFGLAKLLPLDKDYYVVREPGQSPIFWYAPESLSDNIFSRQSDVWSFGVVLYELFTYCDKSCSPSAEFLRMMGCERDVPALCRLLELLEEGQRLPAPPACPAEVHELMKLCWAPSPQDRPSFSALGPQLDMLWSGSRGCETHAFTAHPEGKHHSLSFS

[8] = target: Casein kinase II subunit alpha' (Homo sapiens, UniProt P19784); assay: Inhibition of human CK2alpha2; method in brief: as §3
[9] = Half life in beagle dog at 10 mg/kg, po; type: ADME, organism-based, Canis lupus familiaris; design: dose 10 mg/kg, route oral; settings: in vivo
Method in brief: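 Male beagle dogs. Oral dose 10 mg/kg in 0.1% HPMC, pH 2. IV dose 2.5 mg/kg in 20% TEG/D5W. […] Clearance, Vdss, half-life and oral bioavailability (F%) derived from the plasma profiles.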

[10] = Clearance in Wistar rat at 10 mg/kg, po and 3 mg/kg, iv; type: ADME, organism-based; settings: in vivo
Method in brief: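 Rat pharmacokinetics. Oral dose 10 mg/kg in 0.1% HPMC. IV dose 3 mg/kg in 40% DMA/40% PEG/20% saline. Clearance, half-life, Vdss and oral bioavailability derived from the plasma profiles.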

[11] = target: T1, Tyrosine-protein kinase JAK3; assay: Inhibition of Jak3 (unknown origin)
[12] = Antitumor activity against human UKE1 cells xenografted in SCID mouse assessed as tumor growth inhibition at 10 mg/kg, po bid administered for 14 days measured on day 28; type: functional; settings: read-out: TGI; method in brief: as §1

Chain of Casein kinase II subunit alpha' (P19784 whole entry): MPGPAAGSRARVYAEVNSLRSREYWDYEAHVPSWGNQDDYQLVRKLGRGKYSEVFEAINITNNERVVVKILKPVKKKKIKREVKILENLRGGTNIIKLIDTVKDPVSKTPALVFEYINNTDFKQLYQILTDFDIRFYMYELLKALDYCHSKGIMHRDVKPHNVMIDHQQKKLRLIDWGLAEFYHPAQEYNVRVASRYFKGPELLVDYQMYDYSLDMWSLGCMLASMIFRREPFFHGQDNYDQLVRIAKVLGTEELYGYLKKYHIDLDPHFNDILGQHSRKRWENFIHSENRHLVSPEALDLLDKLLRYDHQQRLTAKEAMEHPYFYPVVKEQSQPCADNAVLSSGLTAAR
Chain of Fibroblast growth factor receptor 1 (P11362 whole entry): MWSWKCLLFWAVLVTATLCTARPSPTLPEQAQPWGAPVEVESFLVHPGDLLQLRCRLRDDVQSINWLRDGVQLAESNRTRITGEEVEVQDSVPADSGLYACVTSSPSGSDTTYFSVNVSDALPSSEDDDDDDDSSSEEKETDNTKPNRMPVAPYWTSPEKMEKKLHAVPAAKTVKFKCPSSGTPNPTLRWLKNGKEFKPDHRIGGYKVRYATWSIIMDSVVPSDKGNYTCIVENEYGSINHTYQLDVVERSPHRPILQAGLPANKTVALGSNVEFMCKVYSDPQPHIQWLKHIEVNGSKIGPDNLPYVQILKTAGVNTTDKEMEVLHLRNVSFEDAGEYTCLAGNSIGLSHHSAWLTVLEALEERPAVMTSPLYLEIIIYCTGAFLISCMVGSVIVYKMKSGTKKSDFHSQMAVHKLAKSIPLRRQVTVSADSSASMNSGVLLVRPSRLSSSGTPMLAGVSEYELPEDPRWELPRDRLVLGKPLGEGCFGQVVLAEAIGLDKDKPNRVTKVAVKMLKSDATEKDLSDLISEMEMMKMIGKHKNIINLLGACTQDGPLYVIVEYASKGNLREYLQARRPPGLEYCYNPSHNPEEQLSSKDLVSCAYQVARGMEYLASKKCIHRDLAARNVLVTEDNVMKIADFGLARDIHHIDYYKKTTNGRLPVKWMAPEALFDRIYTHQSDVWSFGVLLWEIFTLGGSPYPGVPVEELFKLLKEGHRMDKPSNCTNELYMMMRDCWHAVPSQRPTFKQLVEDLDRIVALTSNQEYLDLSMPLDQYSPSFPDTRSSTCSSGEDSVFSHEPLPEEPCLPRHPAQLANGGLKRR
Chain of LIM domain kinase 1 (P53667 whole entry, the tested form may be a part): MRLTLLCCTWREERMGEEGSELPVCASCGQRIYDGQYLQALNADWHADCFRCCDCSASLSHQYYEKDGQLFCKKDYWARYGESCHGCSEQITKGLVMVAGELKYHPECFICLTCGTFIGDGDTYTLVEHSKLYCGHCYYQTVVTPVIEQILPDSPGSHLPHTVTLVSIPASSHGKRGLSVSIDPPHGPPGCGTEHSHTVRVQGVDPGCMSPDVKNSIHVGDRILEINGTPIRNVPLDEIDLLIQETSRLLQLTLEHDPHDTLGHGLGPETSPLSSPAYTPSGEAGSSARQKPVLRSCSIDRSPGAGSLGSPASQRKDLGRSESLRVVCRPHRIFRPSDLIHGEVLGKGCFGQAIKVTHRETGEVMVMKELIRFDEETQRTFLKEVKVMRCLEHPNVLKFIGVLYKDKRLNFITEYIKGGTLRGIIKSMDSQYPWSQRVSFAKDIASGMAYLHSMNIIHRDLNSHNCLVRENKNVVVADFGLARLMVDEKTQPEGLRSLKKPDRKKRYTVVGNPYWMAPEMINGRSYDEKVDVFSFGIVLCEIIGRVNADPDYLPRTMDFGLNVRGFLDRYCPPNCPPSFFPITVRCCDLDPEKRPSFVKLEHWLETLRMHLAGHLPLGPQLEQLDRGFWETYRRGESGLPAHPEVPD

IC50 (LIM domain kinase 1): 63 nM
IC50 [6]: 50 nM
IC50 [7]: 35 nM
IC50 [8]: 2.7 nM
half-life [9]: 7.6 h
clearance [10]: 36 mL/min/kg
IC50 [11]: 220 nM
SMILES: C[C@H](Nc1nc(Nc2cn(C)cn2)c2cc[nH]c2n1)c1ncc(F)cn1
TGI (UKE1): Dose-dependent effect
inhibition (Mus musculus [1]): tde
inhibition in vivo at 3 mg/kg (Mus musculus [2]): 80%
inhibition (Mus musculus [3]): Active
GI50 [4]: 14 nM
GI50 [5]: 760 nM
inhibition in vivo at 10 mg/kg [12]: 77%

From ChEMBL document CHEMBL3112447, “Discovery of 1-methyl-1H-imidazole derivatives as potent Jak2 inhibitors” (J Med Chem, 2014)
